Measured values published in PubChem BioAssay AID602152 (Broad Institute, 2011).
Activity calls are given as the source filed them.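 How the source made its calls: active means efflux reduced below the neutral control level, like a known efflux blocker; inactive means efflux raised or left unchanged.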

Test: SR-BI-mediated cholesterol efflux to HDL inhibition, dose response, mechanism study for SR-BI HDL uptake inhibitor project, ldlA[mSR-BI] cells, [3H]cholesterol, dry powder (AID 602152)
Conditions: [3H]cholesterol efflux to HDL, LSC; at 25 µM (top of the series)
Outline: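 Test system: ldlA[mSR-BI] cells, mouse SR-BI expressing; medium: pH 7.4 assay medium, 0.5% DMSO; dosing: compounds delivered in 0.5% DMSO; schedule: 2-day label, 24 h equilibration, 1 h compound, 2 h efflux; detection: liquid scintillation counting of 3H in medium and cells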

| Compound | efflux, percent of neutral control |
| --- | --- |
| COCC(=O)N1CCc2cc(-c3csc(NC(=O)c4cc(OC)cc(OC)c4)n3)ccc21 | 9.23% (active) |
| C[C@H](C(=O)NC1CCCC1)N(C(=O)Cn1nnc(-c2ccc3c(c2)OCO3)n1)C1CCCCC1 | 6.75% (active) |
